Calls of active or inactive are those of the source. The calls are words filed in the database; no cut-off is given here.
Columns and labels:
Toledo [1] = assay: Effect on p53 mRNA expression in BCL6-negative human Toledo cells at 1.25 to 5 uM incubated for 24 hrs by RT-PCR analysis; assay type: functional, cell-based
In short: (§1)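 Toledo cells (BCL6-independent) were exposed to 1.25, 2.50 or 5.00 μM for 24 h, then mRNA was collected. Target-gene transcripts were quantified by real-time quantitative PCR against vehicle control.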

Toledo [2] = assay: Effect on ATR mRNA expression in BCL6-negative human Toledo cells at 1.25 to 5 uM incubated for 24 hrs by RT-PCR analysis; assay type: functional, cell-based; in short: as §1
Toledo [3] = assay: Effect on CD69 mRNA expression in BCL6-negative human Toledo cells at 1.25 to 5 uM incubated for 24 hrs by RT-PCR analysis; assay type: functional, cell-based; in short: as §1
Toledo [4] = assay: Effect on CD80 mRNA expression in BCL6-negative human Toledo cells at 1.25 to 5 uM incubated for 24 hrs by RT-PCR analysis; assay type: functional, cell-based; in short: as §1
Farage [5] = assay: Antiproliferative activity against human Farage cells assessed as reduction in cell viability incubated for 72 hrs by CCK8 assay
OCI-Ly7 = assay: Antiproliferative activity against human OCI-LY7 cells assessed as reduction in cell viability incubated for 72 hrs by CCK8 assay; conditions: OCI-Ly7, 72 h
Toledo [6] = assay: Antiproliferative activity against BCL6-negative human Toledo cells assessed as reduction in cell viability incubated for 72 hrs by CCK8 assay
L02 = assay: Cytotoxicity against human LO2 cells assessed as reduction in cell viability incubated for 72 hrs by CCK8 assay; conditions: L02, 72 h
[7] = Cytotoxicity against HAF cells assessed as reduction in cell viability incubated for 72 hrs by CCK8 assay; conditions: Homo sapiens
PNT1A = assay: Cytotoxicity against human PNT1A cells assessed as reduction in cell viability incubated for 72 hrs by CCK8 assay
SUD4 [8] = assay: Induction of apoptosis in human SUDHL4 cells assessed as late apoptotic cells at 0.625 uM incubated for 48 hrs by annexin V-FITC and propidium iodide staining based flow cytometry analysis (reference value: 1.39%); assay type: functional
SUD4 [9] = assay: Induction of apoptosis in human SUDHL4 cells assessed as late apoptotic cells at 1.25 uM incubated for 48 hrs by annexin V-FITC and propidium iodide staining based flow cytometry analysis (reference value: 1.39%); assay type: functional
SUD4 [10] = assay: Induction of apoptosis in human SUDHL4 cells assessed as late apoptotic cells at 2.5 uM incubated for 48 hrs by annexin V-FITC and propidium iodide staining based flow cytometry analysis (reference value: 1.39%); assay type: functional
SUD4 [11] = assay: Induction of apoptosis in human SUDHL4 cells assessed as early apoptotic cells at 1.25 uM incubated for 48 hrs by annexin V-FITC and propidium iodide staining based flow cytometry analysis (reference value: 2.62%); assay type: functional
SUD4 [12] = assay: Induction of apoptosis in human SUDHL4 cells assessed as early apoptotic cells at 2.5 uM incubated for 48 hrs by annexin V-FITC and propidium iodide staining based flow cytometry analysis (reference value: 2.62%); assay type: functional
Mus musculus [13] = assay: In vivo inhibition of GC formation in NP-CGG immunized C57BL/6 mouse assessed as proportion of Tfh cells (CXCR5+PD1+CD4+) at 10 mg/kg, iv administered 3 days once for 12 days starting from 2 days after NP-CGG addition by flow cytometry analysis (reference value: 2.25%); assay type: functional; design: scale not given: the % may be the effect or the level left
SUD4 [14] = assay: Antitumor activity against human SUDHL4 cells xenografted in SCID mouse assessed as reduction in tumor volume at 5 mg/kg, iv administered 3 days once for 15 days and measured every 3 days by caliper analysis; assay type: functional, organism-based
In short: (§2)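 Male SCID mice, 6 weeks old, received 1 × 10⁷ SUDHL4 cells s.c. At about 100 mm³, mice were randomized (n = 7) to vehicle (20% 2-hydroxypropyl-β-cyclodextrin) or 5 or 10 mg/kg every 3 days i.v. for 15 days. Body weight and caliper volume (L × W² × 0.52) were recorded every 3 days. At sacrifice, tissues were fixed in 4% paraformaldehyde and paraffin-embedded for H&E or Ki67 IHC. Tumor mRNA was assayed by qPCR.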

[15] = Toxicity in SCID mouse xenografted with human SUDHL4 cells assessed as reduction in body weight at 5 to 10 mg/kg, iv administered 3 days once for 15 days and measured every 3 days; assay type: organism-based; conditions: in vivo; in short: as §2
[16] = Toxicity in SCID mouse xenografted with human SUDHL4 cells assessed as adverse effect on heart morphology at 5 to 10 mg/kg, iv administered 3 days once for 15 days by H and E staining analysis; assay type: organism-based; conditions: in vivo; in short: as §2
[17] = Toxicity in SCID mouse xenografted with human SUDHL4 cells assessed as adverse effect on liver morphology at 5 to 10 mg/kg, iv administered 3 days once for 15 days by H and E staining analysis; assay type: organism-based; conditions: in vivo; in short: as §2
[18] = Toxicity in SCID mouse xenografted with human SUDHL4 cells assessed as adverse effect on kidney morphology at 5 to 10 mg/kg, iv administered 3 days once for 15 days by H and E staining analysis; assay type: organism-based; conditions: in vivo; in short: as §2
SUD4 [19] = assay: Antitumor activity against human SUDHL4 cells xenografted in SCID mouse assessed as reduction in Ki67 expression in tumor at 5 mg/kg, iv administered 3 days once for 15 days by Ki67-staining based immunohistochemistry; assay type: functional, organism-based; in short: as §2
Mus musculus [20] = assay: Upregulation of ATR mRNA expression in SCID mouse xenografted with human SUDHL4 cells at 5 to 10 mg/kg, iv administered 3 days once for 15 days by qPCR analysis; assay type: functional, organism-based; in short: as §2
[21] = Metabolic stability in human liver microsomes assessed as intrinsic clearance per mg of protein; assay type: ADME, Microsome; conditions: read-out: CLH
In short: (§3)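 Incubation with human liver microsomes. Intrinsic clearance was scaled to liver using 45 mg microsomal protein per g liver and 20 g liver per kg body weight. Half-life was also determined.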

[22] = Metabolic stability in human liver microsomes assessed as half life; assay type: ADME, Microsome; in short: as §3
[23] = Protein binding in human plasma; assay type: ADME, cell-free; conditions: read-out: PPB (converted)
In short: (§4)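 Human plasma protein binding was measured by a contract laboratory.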

[24] = Protein binding in human plasma assessed as unbound fraction; assay type: ADME, cell-free; in short: as §4
Mus musculus [25] = species on record: Mus musculus; conditions: C57BL/6, 10 mg/kg
Farage [26] = conditions: Homo sapiens, 0.25 to 2 uM
Toledo [27] = conditions: Homo sapiens, 0.25 to 2 uM
Mus musculus [28] = species on record: Mus musculus; conditions: C57BL/6, 10 mg/kg; remark: listed apart in the source
SUD4 [29] = assay: Antiproliferative activity against human SUDHL4 cells assessed as living cells and S phase cells at 2.5 uM incubated for 48 hrs by Edu based flow cytometry analysis (reference value: 48.3%)
SUD4 [30] = assay: Antiproliferative activity against human SUDHL4 cells assessed as living cells and S phase cells at 1.25 uM incubated for 48 hrs by Edu based flow cytometry analysis (reference value: 48.3%)
SUD4 [31] = assay: Antiproliferative activity against human SUDHL4 cells assessed as living cells and S phase cells at 0.625 uM incubated for 48 hrs by Edu based flow cytometry analysis (reference value: 48.3%)

COc1cc(Nc2nc(N3C[C@@H](C)N[C@@H](C)C3)ncc2F)ccc1NC(=O)c1ccc(C2=CCCC2)s1
Activity (Toledo [1]): inactive
Activity (Toledo [2]): inactive
Activity (Toledo [3]): inactive
Activity (Toledo [4]): inactive
IC50 (Farage [5]): 1.26 µM
IC50 (OCI-Ly7): 1.62 µM
IC50 (Toledo [6]): 3.25 µM
IC50 (L02): 13.1 µM
IC50 [7]: 26.4 µM
IC50 (PNT1A): 8.13 µM
Activity (SUD4 [8]): 3.35%
Activity (SUD4 [9]): 12.5%
Activity (SUD4 [10]): 67.3%
Activity (SUD4 [11]): 3.57%
Activity (SUD4 [12]): 5.91%
Activity (Mus musculus [13]): 0.99%
Activity (SUD4 [14]): Active
Activity [15]: Non-Toxic
Activity [16]: Non-Toxic
Activity [17]: Non-Toxic
Activity [18]: Non-Toxic
Activity (SUD4 [19]): Active
Activity (Mus musculus [20]): Active
microsomal CLint [21]: < 9.6 µL/min/mg
half-life [22]: > 1 h
fraction unbound [23]: 0.076
fraction unbound [24]: 0.076
inhibition (Mus musculus [25]): Active
inhibition (Farage [26]): inactive
inhibition (Toledo [27]): inactive
inhibition (Mus musculus [28]): Active
Activity (SUD4 [29]): 6.6%
Activity (SUD4 [30]): 12.5%
Activity (SUD4 [31]): 27.3%

Source: ChEMBL document CHEMBL4376875, “Synthesis and Biological Evaluation of B-Cell Lymphoma 6 Inhibitors of N-Phenyl-4-pyrimidinamine Derivatives Bearing Potent Activities against Tumor Growth” (J Med Chem, 2020)
